Results taken from ChEMBL document CHEMBL4011639, “Discovery of Novel Nucleotide Prodrugs with Improved Potency Against HCV Variants Carrying NS5B S282T Mutation” (J Med Chem, 2017).

Columns and labels:
Mus musculus [1] = assay: Subacute toxicity in ICR mouse assessed as effect on renal architecture at 100 to 1000 mg/kg, administered once a day via oral gavage for 14 days by hematoxylin/eosin-staining based microscopic analysis; format: organism-based; settings: in vivo, 336 h
Method in brief: (§1)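 Same 14-day daily oral gavage design as the subacute study (ICR mice, 5 per sex per group, 100/500/1000 mg/kg or vehicle). Liver and kidney taken after anesthesia on day 15, processed routinely, cut as 5 μm paraffin sections, stained with hematoxylin and eosin and examined microscopically.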

Mus musculus [2] = assay: Subacute toxicity in ICR mouse assessed as effect on appearance of hepatocytes at 100 to 1000 mg/kg, administered once a day via oral gavage for 14 days by hematoxylin/eosin-staining based microscopic analysis; format: organism-based; settings: in vivo, 336 h; method in brief: as §1
Mus musculus [3] = assay: Subacute toxicity in ICR mouse assessed as alteration in basic levels of SGPT at 100 to 1000 mg/kg, administered once a day via oral gavage for 14 days; format: organism-based; settings: in vivo, 336 h
Method in brief: (§2)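 ICR mice, 22−25 g, 5 per sex per group, gavaged daily for 14 days at 100, 500 or 1000 mg/kg in 30% PEG400/30% Tween 20/20% corn oil/20% water, with a vehicle control group. Observed daily for body weight change, skin and fur, inflammation and necrosis. Animals anesthetized on day 15; organ weights (liver, kidney) taken. Serum SGOT/SGPT compared with controls.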

Mus musculus [4] = assay: Subacute toxicity in ICR mouse assessed as alteration in basic levels of SGOT at 100 to 1000 mg/kg, administered once a day via oral gavage for 14 days; format: organism-based; settings: in vivo, 336 h; method in brief: as §2
[5] = Drug metabolism in human HuH7 cells assessed as nucleoside diphosphate kinase-mediated ((2R,3R,4R,5R)-5-(4-amino-2-oxopyrimidin-1(2H)-yl)-4-fluoro-3-hydroxy-4-methyltetrahydrofuran-2-yl)methyl tetrahydrogen triphosphate metabolite formation at 50 uM after 48 hrs by LC/MS/MS analysis; format: ADME, cell-based
Method in brief: (§3)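 Huh-7 cells plated at 0.35 million/mL in DMEM with 10% FBS (about 1 million per well at dosing) and grown 18 h. At each time point cells were washed with cold saline and lysed in methanol with internal standard. Semiquantified by LC/MS/MS MRM as Δ mean peak-area ratio relative to t0.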

UMP-CMP kinase = target: T1, UMP-CMP kinase (Homo sapiens, UniProt P30085); assay: Drug metabolism in human HuH7 cells assessed as UMP-CMP kinase-mediated ((2R,3R,4R,5R)-5-(4-amino-2-oxopyrimidin-1(2H)-yl)-4-fluoro-3-hydroxy-4-methyltetrahydrofuran-2-yl)methyl dihydrogen phosphate metabolite formation at 50 uM after 48 hrs by LC/MS/MS analysis; format: ADME, cell-based; method in brief: as §3
T1 sequence (P30085 whole entry): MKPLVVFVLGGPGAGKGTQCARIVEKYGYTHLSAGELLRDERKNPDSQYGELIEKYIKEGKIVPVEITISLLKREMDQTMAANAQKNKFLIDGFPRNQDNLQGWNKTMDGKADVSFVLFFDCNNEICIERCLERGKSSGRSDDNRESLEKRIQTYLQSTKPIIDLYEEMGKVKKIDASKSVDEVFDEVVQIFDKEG

[6] = Drug metabolism in human HuH7 cells assessed as carboxylesterase-mediated (S)-2-((S)-(((2R,3R,4R,5R)-5-(4-amino-2-oxopyrimidin-1(2H)-yl)-4-fluoro-3-hydroxy-4-methyltetrahydrofuran-2-yl)methoxy)(hydroxy)phosphoryloxy)propanoic acid metabolite formation at 50 uM after 48 hrs by LC/MS/MS analysis; format: ADME, cell-based; method in brief: as §3
[7] = Tmax in Beagle dog at 150 mg/kg, administered via oral gavage measured up to 24 hrs post dose by LC/MS/MS analysis; format: ADME, organism-based, Canis lupus familiaris; settings: in vivo
Method in brief: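 Beagle dogs, 3 per sex, given a single oral gavage dose of 150 mg/kg in 20% w/v hydroxypropyl-β-cyclodextrin in water, 2.5 mL/kg. K2EDTA blood taken by venipuncture at 0.5, 0.75, 1, 2, 4, 6, 8, 12 and 24 h. Plasma extracted with ice-cold acetonitrile, then LC/MS/MS in positive MRM mode with zolpidem as internal standard. Noncompartmental analysis; mean ± SD.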

[8] = Inhibition of wild type NS5B in HCV genotype 1b replicon expressed in human HuH7 cells after 72 hrs by bright Glo-luciferase reporter gene assay; format: cell-based, Hepatitis C virus subtype 1b; settings: Hepatitis C virus, Huh-7, 72 h
Method in brief: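 Huh7 cells carrying HCV genotype 1b replicon, 8000 per well, in duplicate 3-fold dilution series with 0.5% DMSO final; 72 h at 37 °C, 5% CO2. Viability read by Cell Titer-Fluor fluorescence after 5 min; replicon inhibition read by Bright-Glo luciferase luminescence in the same wells. EC50 and CC50 come from curve fitting.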

[9] = system: Hepatitis C virus subtype 1b; assay: Ratio of EC50 for HCV genotype 1b replicon NS5B S282T mutant to EC50 for wild type HCV genotype 1b replicon NS5B
Method in brief: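 Huh7 cells carrying wild-type or S282T mutant HCV genotype 1b replicon, 8000 cells per well, exposed to 3-fold compound dilution series (0.5% DMSO final, duplicates) for 72 h at 37 °C, 5% CO2. Replicon activity read by Bright-Glo luciferase luminescence. EC50 averaged from duplicate determinations; ratio taken as S282T EC50 over wild-type EC50.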

[10] = Half life in human plasma […] by LC/MS/MS analysis; format: ADME, cell-free
Method in brief: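 Pooled human plasma adjusted to pH 7.4 and prewarmed, then spiked to 2 μM final from a 200 μM DMSO working solution, in duplicate. Sampled at 0, 10, 30, 60 and 120 min and quenched with acetonitrile containing tolbutamide and buspirone. LC/MS/MS (MRM) peak area ratios; ke from linear regression of the initial linear phase, t1/2 = ln2/ke.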

[11] = Half life in human liver S9 fraction at 10 uM by LC/MS/MS analysis; format: ADME
Method in brief: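 Compound at 10 μM working solution (1% DMSO, 5% MeOH in 100 mM Tris) incubated at 37 °C with human liver S9 at 1 mg protein/mL final. Reactions stopped with cold acetonitrile containing tolbutamide internal standard at 0, 5, 10, 20, 30 and 60 min. Parent measured by LC/MS/MS (MRM) as analyte/IS peak area ratio, given as percent remaining versus 0 min; half-life fitted.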

Mus musculus [12] = assay: Acute toxicity in ICR mouse assessed as body weight loss at 150 to 1800 mg/kg, administered via oral gavage measured once a day over 14 days; format: organism-based; settings: in vivo, 336 h
Method in brief: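 ICR mice, 22−25 g, 5 per sex per group. Single oral gavage at 150, 500, 1200 or 1800 mg/kg in vehicle of 30% PEG400/30% Tween 20/20% corn oil/20% water, with a vehicle control. Mortality, morbidity, clinical signs and body weight change recorded once daily for 14 days.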

Mus musculus [13] = assay: Subacute toxicity in ICR mouse assessed as weight change in kidney at 100 to 1000 mg/kg, administered once a day via oral gavage for 14 days; format: organism-based; settings: in vivo, 336 h; method in brief: as §2
[14] = Drug metabolism in human HuH7 cells assessed as ((2R,3R,4R,5R)-4-fluoro-3-hydroxy-5-(4-hydroxy-2-oxo-3,4-dihydropyrimidin-1(2H)-yl)-4-methyltetrahydrofuran-2-yl)methyl tetrahydrogen triphosphate metabolite formation at 50 uM after 48 hrs by LC/MS/MS analysis; format: ADME, cell-based; settings: huh-7, 48 h; method in brief: as §3
Mus musculus [15] = assay: Subacute toxicity in ICR mouse assessed as mortality at 100 to 1000 mg/kg, administered once a day via oral gavage for 14 days; format: organism-based; settings: in vivo, 336 h; method in brief: as §2

CCCC(=O)Nc1ccn([C@@H]2O[C@H](CO[P@@](=O)(N[C@@H](C)C(=O)OC(C)C)Oc3ccccc3)[C@@H](O)[C@@]2(C)F)c(=O)n1
Activity (Mus musculus [1]): Non-Toxic
Activity (Mus musculus [2]): Non-Toxic
Activity (Mus musculus [3]): Non-Toxic
Activity (Mus musculus [4]): Non-Toxic
Drug metabolism [5]: Metabolite_Detected
Drug metabolism (UMP-CMP kinase): Metabolite_Detected
Drug metabolism [6]: Metabolite_Detected
Tmax [7]: 54 min
EC50 [8]: 0.24 µM
Ratio EC50 [9]: 3.2
half-life [10]: > 231 min
half-life at 10 µM [11]: 9.6 min
Activity (Mus musculus [12]): Non-Toxic
Activity (Mus musculus [13]): Non-Toxic
Drug metabolism [14]: Metabolite_Notdetected
Activity (Mus musculus [15]): Non-Toxic
